The values that follow come from paper PMC6368478 (ACS infectious diseases, 2018).

Assay [1] deals with T1, Sts-1HP (Homo sapiens, UniProt Q8TF42). The assay is described as follows: OMFP fluorescence phosphatase assay, 1,536-well HTS. It counts as biochemical. The note with it: for Averaged Max. Response (%): LOPAC pilot screen, 5.8 μM nominal concentration, triplicate, OMFP substrate.
For assay [2] the following is noted: read-out: Counterscreen IC50; compound added after NaOH stop, 10-point titration. The essentials:
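Same reagents and protocol as the primary OMFP screen: Sts-1HP at 750 ng/mL final in 30 mM Tris HCl, 75 mM NaCl, 1 mM EDTA, 1 mM DTT; OMFP 50 μM final; 20 min at room temperature in the dark; stopped with NaOH (100 mM final). Test compound is added after the NaOH stop. Fluorescence read; 10-point 3-fold titration in triplicate. IC50 comes from a four-parameter sigmoidal fit with adjustable baseline.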
Background: Counterscreens check selectivity or assay interference.

The target of the next assay is Sts-1HP Y596F (Homo sapiens, UniProt Q8TF42, Y607F). The assay is described as follows: pNPP inhibition analysis of Sts-1HP mutant. Type of assay: biochemical. A digest of the protocol:
(§1)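 Mutant Sts-1HP is expressed in E. coli BL21(DE3) and purified. Assay uses 20 mM Tris (pH 7.5), 150 mM NaCl, 5 mM MgCl2 and 1 mM βME with varying pNPP, following pNP release at 405 nm. Initial rates (<10% completion) are measured at several fixed inhibitor concentrations, with controls for compound optical interference, in triplicate. Ki is derived from Km in the presence of inhibitor via a Lineweaver-Burk competitive fit.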

For the next assay, the target named is Sts-1HP W494F (Homo sapiens, UniProt Q8TF42, W505F). The assay is described as follows: pNPP inhibition analysis of Sts-1HP mutant. Type of assay: biochemical. A digest of the protocol: as §1
Another assay deals with T2, PTP-1B (Homo sapiens, UniProt P18031).
T2 sequence (P18031 1-435): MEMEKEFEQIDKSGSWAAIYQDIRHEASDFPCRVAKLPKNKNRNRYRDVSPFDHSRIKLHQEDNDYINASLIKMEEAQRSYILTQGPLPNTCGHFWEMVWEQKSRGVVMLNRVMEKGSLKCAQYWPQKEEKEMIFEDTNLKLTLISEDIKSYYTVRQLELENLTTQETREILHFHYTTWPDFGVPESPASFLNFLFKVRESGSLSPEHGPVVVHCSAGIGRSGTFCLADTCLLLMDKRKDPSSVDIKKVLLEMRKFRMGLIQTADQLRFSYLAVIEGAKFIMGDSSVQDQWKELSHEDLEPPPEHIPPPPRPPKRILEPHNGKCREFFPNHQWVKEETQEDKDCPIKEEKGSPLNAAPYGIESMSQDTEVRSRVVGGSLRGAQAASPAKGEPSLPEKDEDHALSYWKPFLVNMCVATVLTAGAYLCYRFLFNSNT
Nature of the assay: pNPP inhibition analysis, selectivity. It counts as biochemical. Particulars: for Selectivity: more active against Sts-1 than PTP1B: from Ki values, Table 4.

Another assay concerns the target Sts-1HP W494L (Homo sapiens, UniProt Q8TF42, W505L). The assay is described as follows: pNPP inhibition analysis of Sts-1HP mutant. It counts as biochemical. The essentials: as §1
Another assay addresses SHP1 (Homo sapiens, UniProt P29350). Nature of the assay: pNPP inhibition analysis, selectivity. Type of assay: biochemical. The note with it: for Selectivity: more active against Sts-1 than SHP1: from Ki values, Table 4.
Another assay has as its target Sts-1HP Y596L (Homo sapiens, UniProt Q8TF42, Y607L). The assay is described as follows: pNPP inhibition analysis of Sts-1HP mutant. Type of assay: biochemical. A digest of the protocol:
as §1

The target of assay [3] is T1, Sts-1HP. The assay is described as follows: pNPP absorbance phosphatase assay, inhibition analysis. It counts as biochemical. Particulars: for Ki Ratio: Ki of construct / Ki of wild-type Sts-1HP, wild-type; for Mode of inhibition: double reciprocal plots, several inhibitor concentrations.
Another assay deals with Sts-1HP W494H (Homo sapiens, UniProt Q8TF42, W505H). The assay is described as follows: pNPP inhibition analysis of Sts-1HP mutant. Type of assay: biochemical. A digest of the protocol:
as §1

A further assay deals with Sts-1. The note with it: cited from earlier work.

SHP1, sequence (P29350 whole entry): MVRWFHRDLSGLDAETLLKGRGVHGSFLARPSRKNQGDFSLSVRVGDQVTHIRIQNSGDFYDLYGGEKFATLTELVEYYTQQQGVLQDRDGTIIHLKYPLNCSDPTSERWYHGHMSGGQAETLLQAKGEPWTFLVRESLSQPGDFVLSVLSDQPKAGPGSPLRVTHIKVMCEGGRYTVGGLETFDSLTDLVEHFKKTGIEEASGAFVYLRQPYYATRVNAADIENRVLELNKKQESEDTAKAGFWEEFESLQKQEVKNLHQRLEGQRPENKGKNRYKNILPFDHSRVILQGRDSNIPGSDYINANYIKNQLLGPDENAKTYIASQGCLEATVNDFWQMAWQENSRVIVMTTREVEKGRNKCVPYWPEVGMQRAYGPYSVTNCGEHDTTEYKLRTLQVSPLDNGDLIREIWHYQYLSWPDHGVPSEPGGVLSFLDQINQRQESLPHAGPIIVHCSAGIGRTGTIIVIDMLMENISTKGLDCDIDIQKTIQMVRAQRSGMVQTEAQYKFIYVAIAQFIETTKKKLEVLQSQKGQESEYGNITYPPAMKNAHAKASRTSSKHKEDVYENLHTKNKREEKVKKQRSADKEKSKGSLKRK
T1 sequence (Q8TF42 384-647 limits assumed): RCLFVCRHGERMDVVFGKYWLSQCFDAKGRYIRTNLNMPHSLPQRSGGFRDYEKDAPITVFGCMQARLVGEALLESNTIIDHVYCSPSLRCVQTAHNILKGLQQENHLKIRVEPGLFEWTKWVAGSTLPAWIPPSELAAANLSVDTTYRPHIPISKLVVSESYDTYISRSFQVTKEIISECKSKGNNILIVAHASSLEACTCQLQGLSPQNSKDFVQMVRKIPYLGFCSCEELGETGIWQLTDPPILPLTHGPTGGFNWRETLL
Sts-1HP Y596L, sequence (Q8TF42 384-647 Y607L): as the sequence (Q8TF42 384-647 limits assumed) above, with Y224L counted along it
Sts-1HP Y596F, sequence (Q8TF42 384-647 Y607F): as the sequence (Q8TF42 384-647 limits assumed) above, with Y224F counted along it
Sts-1HP W494H, sequence (Q8TF42 384-647 W505H): as the sequence (Q8TF42 384-647 limits assumed) above, with W122H counted along it
Sts-1HP W494L, sequence (Q8TF42 384-647 W505L): as the sequence (Q8TF42 384-647 limits assumed) above, with W122L counted along it
Sts-1HP W494F, sequence (Q8TF42 384-647 W505F): as the sequence (Q8TF42 384-647 limits assumed) above, with W122F counted along it

On to `NC(Cc1cc(O)c(O)cc1O)C(=O)O` (racemic) [6-Hydroxy-DL-DOPA], for which the “Averaged Max. Response (%)” value on Sts-1HP [1] is on record as 64.86%.

For `O=C(O)C1=CC(=C(c2ccc(O)c(C(=O)O)c2)c2ccc(O)c(C(=O)O)c2)C=CC1=O` [Aurintricarboxylic Acid], the “Averaged Max. Response (%)” value at Sts-1HP [1] is given as 89.95%.

In the case of `COc1cc(-c2ccc(/N=N/c3ccc4c(S(=O)(=O)O)cc(S(=O)(=O)O)c(N)c4c3O)c(OC)c2)ccc1/N=N/c1ccc2c(S(=O)(=O)O)cc(S(=O)(=O)O)c(N)c2c1O` [Chicago Sky Blue], the IC50 – broadly, the concentration needed to halve the response being measured – was over 14.5 µM in assay [2] and 1 µM against Sts-1HP [1].

On to `Nc1c(/N=N/c2ccc(-c3ccc(/N=N/c4cc(S(=O)(=O)O)c5ccccc5c4N)cc3)cc2)cc(S(=O)(=O)O)c2ccccc12` [Congo Red], for which the half-inhibitory concentration (IC50) in [2] is over 14.5 µM; against Sts-1HP [1] it was 0.92 µM. The Ki – broadly, the equilibrium dissociation constant of an inhibitor or competing ligand from its target – at Sts-1HP Y596F was found to be 0.23 ± 0.02 µM; at Sts-1HP W494F, 1.42 ± 0.32 µM; at PTP-1B, 1.47 ± 0.34 µM; at Sts-1HP W494L, 1.46 ± 0.13 µM; at SHP1 it was 3.88 ± 0.59 µM; on Sts-1HP Y596L it was 0.94 ± 0.05 µM. In addition, the values for the inhibition constant Ki at Sts-1HP [3] and on Sts-1HP W494H were 0.079 ± 0.02 µM and 1.07 ± 0.03 µM, respectively. Further, the “Selectivity: more active against Sts-1 than PTP1B” value at PTP-1B was “approximately 20 fold”. Further, the “Selectivity: more active against Sts-1 than SHP1” value at SHP1 is about 50 fold. Further, the “Ki Ratio” value at Sts-1HP [3] stood at 1. For the same molecule, the Mode of inhibition result on Sts-1HP [3] is “competitive inhibition”.

Turning to `CN(C)[C@@H]1C(O)=C(C(N)=O)C(=O)[C@@]2(O)C(O)=C3C(=O)c4c(O)ccc(Cl)c4[C@@H](O)[C@H]3C[C@@H]12` [Demeclocycline], the concentration for half-maximal inhibition (IC50) in assay [2] is over 14.5 µM; on Sts-1HP [1] it was 4.7 µM.

As to `CN(N=O)c1cc(O)ccc1O` [Dephostatin], on Sts-1HP [1], the “Averaged Max. Response (%)” value was found to be 43.47%.

For `C[C@H]1c2cccc(O)c2C(=O)C2=C(O)[C@]3(O)C(=O)C(C(N)=O)=C(O)[C@@H](N(C)C)[C@@H]3[C@@H](O)[C@@H]21` [Doxycycline], the values for the IC50 (in assay [2]; against Sts-1HP [1]) were over 14.5 µM and 4.1 µM, respectively. Further, the inhibition constant Ki came out at 390 ± 40 µM on Sts-1HP Y596F; 1420 ± 110 µM at Sts-1HP W494F; 730 ± 40 µM at Sts-1HP W494L; 490 ± 50 µM on Sts-1HP Y596L; 99 ± 19 µM at Sts-1HP [3]; 1480 ± 90 µM on Sts-1HP W494H. Moreover, the “Selectivity: more active against Sts-1 than PTP1B” value at PTP-1B is “more than 200 fold”. The “Ki Doxycycline” value on PTP-1B (pNPP substrate) and on SHP1 (pNPP substrate) was “No Inhibition” throughout. For the same molecule, the “Selectivity: more active against Sts-1 than SHP1” value on SHP1 is given as “more than 200 fold”. Besides, at Sts-1HP [1], the “Averaged Max. Response (%)” value is recorded as 45.03%. In addition, the “Ki Ratio” value on Sts-1HP [3] turned out to be 1. For the same molecule, on Sts-1HP [3], the Mode of inhibition entry was “competitive inhibition”.

Consider `Cc1cc(-c2ccc(/N=N/c3ccc4c(S(=O)(=O)O)cc(S(=O)(=O)O)c(N)c4c3O)c(C)c2)ccc1/N=N/c1ccc2c(S(=O)(=O)O)cc(S(=O)(=O)O)c(N)c2c1O` [Evans Blue], for which the results for the IC50 (in assay [2]; against Sts-1HP [1]) were 23.6 µM and 3.1 µM, respectively. The molecule also showed a Ki at Sts-1HP [3] of 0.39 ± 0.11 µM.

For the molecule `O=c1cc(O)cc(/C=C/c2ccc(O)c(O)c2)o1` [Hispidin], the “Averaged Max. Response (%)” value at Sts-1HP [1] came out at 44.44%.

As to `C[C@](N)(Cc1ccc(O)c(O)c1)C(=O)O` [L-α-methyl DOPA], the “Averaged Max. Response (%)” value on Sts-1HP [1] is listed as 57.45%.

Regarding `C=C1c2c(Cl)ccc(O)c2C(=O)C2=C(O)[C@]3(O)C(=O)C(C(N)=O)=C(O)[C@@H](N(C)C)[C@@H]3[C@@H](O)[C@H]12` [Meclocycline], the concentration for half-maximal inhibition (IC50) in [2] is over 14.5 µM; at Sts-1HP [1] it was 1.8 µM.

Turning to `C=C1c2cccc(O)c2C(=O)C2=C(O)[C@]3(O)C(=O)C(C(N)=O)=C(O)[C@@H](N(C)C)[C@@H]3[C@@H](O)[C@H]12` [Methacycline], the concentration for half-maximal inhibition (IC50) in [2] was over 14.5 µM; against Sts-1HP [1], 0.67 µM. On Sts-1HP [3], this molecule had a Ki of 326 ± 35 µM.

On to `CN(N=O)c1ccc(O)c(O)c1` [Methyl-3,4-Dephostatin], for which the “Averaged Max. Response (%)” value on Sts-1HP [1] is given as 46.07%.

Take `CN(C)c1ccc(O)c2c1C[C@H]1C[C@H]3[C@H](N(C)C)C(O)=C(C(N)=O)C(=O)[C@@]3(O)C(O)=C1C2=O` [Minocycline]: the “Averaged Max. Response (%)” value on Sts-1HP [1] came to 32.59%.

On to `O=c1c(O)c(-c2ccc(O)cc2O)oc2cc(O)cc(O)c12` [Morin], for which the “Averaged Max. Response (%)” value on Sts-1HP [1] was determined as 44.94%.

Consider `O=C(Nc1ccc(C(=O)Nc2ccc(C(=O)Nc3ccc(S(=O)(=O)O)c4cc(S(=O)(=O)O)cc(S(=O)(=O)O)c34)cc2)cc1)Nc1ccc(C(=O)Nc2ccc(C(=O)Nc3ccc(S(=O)(=O)O)c4cc(S(=O)(=O)O)cc(S(=O)(=O)O)c34)cc2)cc1` [NF-279], for which the IC50 in [2] was over 29 µM.

Turning to `CN(C)[C@@H]1C(O)=C(C(N)=O)C(=O)[C@@]2(O)C(O)=C3C(=O)c4c(O)cccc4[C@@](C)(O)[C@H]3[C@H](O)[C@@H]12` [Oxytetracyline], in assay [2], the IC50 was over 14.5 µM.

In turn, `O=C1C(=NNc2ccc(S(=O)(=O)O)cc2)C(c2ccc([N+](=O)[O-])cc2)=NN1c1ccccc1` [PHPS1, 4-[2-[1,5-dihydro-3-(4-nitrophenyl)-5-oxo-1-phenyl-4H-pyrazol-4-ylidene]hydrazinyl]-benzenesulfonic acid] gave an IC50 at Sts-1HP [1] of 17.6 µM. On Sts-1, the Ki is 1 µM.

On to `Cc1nc(N=Nc2cc(S(=O)(=O)O)c3cc([N+](=O)[O-])cc(S(=O)(=O)O)c3c2)c(COP(=O)(O)O)c(C=O)c1O` [PPNDS], for which the IC50 in [2] is over 29 µM.

As to `Nc1c(S(=O)(=O)O)cc(Nc2ccc(Nc3nc(Cl)nc(Nc4cccc(S(=O)(=O)O)c4)n3)c(S(=O)(=O)O)c2)c2c1C(=O)c1ccccc1C2=O` [Reactive Blue 2], the “Averaged Max. Response (%)” value on Sts-1HP [1] was 58.99%.

Take `CN(C)[C@@H]1C(O)=C(C(N)=O)C(=O)[C@@]2(O)C(O)=C3C(=O)c4c(O)cccc4[C@@](C)(O)[C@H]3C[C@@H]12` [Tetracycline]: the IC50 in [2] was over 14.5 µM; against Sts-1HP [1], 1.9 µM. The Ki at Sts-1HP [3] is 199 ± 20 µM.
